According to ChEMBL document CHEMBL3102784, “Salicylanilide diethyl phosphates: synthesis, antimicrobial activity and cytotoxicity” (Bioorg Med Chem, 2014):
≈ marks a conversion by molar mass, not a printed value. Calls of active or inactive are those of the source. The rule behind the calls is not given here.

Tests used:
Nakaseomyces glabratus = assay: Antifungal activity against Candida glabrata 20/I at 500 micromol/L after 24 to 48 hrs by broth microdilution method; type: functional, organism-based
How it was run: (§1)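 Broth microdilution in RPMI 1640 with glutamine, fluconazole as reference. For yeasts, MIC is ≥80% growth reduction (IC80) versus control. For filamentous fungi, the value is expressed as IC50. Readings at 24 and 48 h.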

[1] = system: Trichophyton mentagrophytes; assay: Antifungal activity against Trichophyton mentagrophytes 445 after 72 hrs by broth microdilution method; type: functional; conditions: Trichophyton mentagrophytes, 445, 72 h
How it was run: (§2)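 Filamentous dermatophyte tested by broth microdilution in RPMI 1640 with glutamine, fluconazole as reference. Value expressed as IC50 relative to growth control. Read at 72 and 120 h.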

[2] = system: Staphylococcus epidermidis; assay: Antibacterial activity against Staphylococcus epidermidis H 6966/08 after 24 hrs by broth microdilution method; type: functional; conditions: H 6966/08, 24 h
How it was run: (§3)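 Broth microdilution in Mueller–Hinton broth, compounds dissolved in DMSO, tested over a dilution series from 500 downward. MIC taken as ≥95% growth reduction (IC95) versus drug-free control. Benzylpenicillin comparator. Readings at 24 and 48 h.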

Mycobacterium kansasii [3] = assay: Antimycobacterial activity against Mycobacterium kansasii 6509/96 after 7 days; type: functional; conditions: 6509/96, 168 h
How it was run: (§4)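 Micromethod MIC in Šula's semisynthetic medium at 37 °C. Compounds added in DMSO at 1000 down to 0.032 µmol/L. Isoniazid standard in sterile water at 0.5–250 µmol/L. Inocula: H37Rv 10^3, M. avium 10^5, M. kansasii 10^4. Read at 14 and 21 d, plus 7 d for M. kansasii.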

Enterococcus sp. = assay: Antibacterial activity against Enterococcus sp. J 14365/08 at 500 micromol/L after 24 to 48 hrs by broth microdilution method; type: functional, organism-based; how it was run: as §3
Aspergillus fumigatus [4] = assay: Antifungal activity against Aspergillus fumigatus 231 after 24 hrs by broth microdilution method; type: functional; conditions: Aspergillus fumigatus, 231, 24 h; how it was run: as §1
Lichtheimia corymbifera [5] = assay: Antifungal activity against Absidia corymbifera 272 after 24 hrs by broth microdilution method; type: functional; conditions: Lichtheimia corymbifera, 272, 24 h; how it was run: as §1
Escherichia coli = assay: Antibacterial activity against Escherichia coli CCM 4517 at 500 micromol/L after 24 to 48 hrs by broth microdilution method; type: functional, organism-based; how it was run: as §3
Aspergillus fumigatus [6] = assay: Antifungal activity against Aspergillus fumigatus 231 after 48 hrs by broth microdilution method; type: functional; conditions: Aspergillus fumigatus, 231, 48 h; how it was run: as §1
Mycobacterium avium [7] = assay: Antimycobacterial activity against isoniazid, rifampicin, ethambutol and ofloxacin-resistant Mycobacterium avium My 330/88 after 21 days; type: functional; conditions: My 330/88, 504 h; how it was run: as §4
Pichia kudriavzevii [8] = assay: Antifungal activity against Candida krusei E28 after 24 hrs by broth microdilution method; type: functional; conditions: E28, 24 h; how it was run: as §1
Mycobacterium avium [9] = assay: Antimycobacterial activity against isoniazid, rifampicin, ethambutol and ofloxacin-resistant Mycobacterium avium My 330/88 after 14 days; type: functional; conditions: My 330/88, 336 h; how it was run: as §4
Mycobacterium kansasii [10] = assay: Antimycobacterial activity against Mycobacterium kansasii My 235/80 after 21 days; type: functional; conditions: My 235/80, 504 h; how it was run: as §4
Candida albicans [11] = assay: Antifungal activity against Candida albicans ATCC 44859 after 48 hrs by broth microdilution method; type: functional; conditions: ATCC 44859, 48 h; how it was run: as §1
Mycobacterium kansasii [12] = assay: Antimycobacterial activity against Mycobacterium kansasii 6509/96 after 14 days; type: functional; conditions: 6509/96, 336 h; how it was run: as §4
Candida albicans [13] = assay: Antifungal activity against Candida albicans ATCC 44859 after 24 hrs by broth microdilution method; type: functional; conditions: ATCC 44859, 24 h; how it was run: as §1
Staphylococcus aureus [14] = assay: Antibacterial activity against methicillin-resistant Staphylococcus aureus H 5996/08 after 24 hrs by broth microdilution method; type: functional; conditions: H 5996/08, 24 h; how it was run: as §3
Staphylococcus aureus [15] = assay: Antibacterial activity against methicillin-resistant Staphylococcus aureus H 5996/08 after 48 hrs by broth microdilution method; type: functional; conditions: H 5996/08, 48 h; how it was run: as §3
Mycobacterium kansasii [16] = assay: Antimycobacterial activity against Mycobacterium kansasii 6509/96 after 21 days; type: functional; conditions: 6509/96, 504 h; how it was run: as §4
Klebsiella pneumoniae [17] = assay: Antibacterial activity against Klebsiella pneumoniae D 11750/08 at 500 micromol/L after 24 to 48 hrs by broth microdilution method; type: functional, organism-based; how it was run: as §3
[18] = system: Trichophyton mentagrophytes; assay: Antifungal activity against Trichophyton mentagrophytes 445 after 120 hrs by broth microdilution method; type: functional; conditions: Trichophyton mentagrophytes, 445, 120 h; how it was run: as §2
Trichosporon asahii [19] = assay: Antifungal activity against Trichosporon asahii 1188 after 48 hrs by broth microdilution method; type: functional; conditions: Trichosporon asahii, 1188, 48 h; how it was run: as §1
[20] = system: Staphylococcus epidermidis; assay: Antibacterial activity against Staphylococcus epidermidis H 6966/08 after 48 hrs by broth microdilution method; type: functional; conditions: H 6966/08, 48 h; how it was run: as §3
Pseudomonas aeruginosa = assay: Antibacterial activity against Pseudomonas aeruginosa CCM 1961 at 500 micromol/L after 24 to 48 hrs by broth microdilution method; type: functional, organism-based; how it was run: as §3
Pichia kudriavzevii [21] = assay: Antifungal activity against Candida krusei E28 after 48 hrs by broth microdilution method; type: functional; conditions: E28, 48 h; how it was run: as §1
HepG2 = assay: Cytotoxicity against human HepG2 cells after 24 hrs by CellTiter assay; type: cell-based; conditions: HepG2, 24 h
How it was run: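 HepG2 cells (passage 27–33) in MEM with 10% FBS, L-glutamine and NEAA, seeded at 1×10^4 per well. Treated next day with compounds at 0.1–100 µM (or 0.1–25 µmol/L), triplicates, <1% DMSO, for 24 h at 37 °C, 5% CO2. MTS reagent added for 2 h, absorbance read at 490 nm. IC50 taken against untreated (100%) and 10% DMSO (0%) controls.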

Staphylococcus aureus [22] = assay: Antibacterial activity against Staphylococcus aureus CCM 4516/08 after 48 hrs by broth microdilution method; type: functional; conditions: CCM 4516/08, 48 h; how it was run: as §3
Lichtheimia corymbifera [23] = assay: Antifungal activity against Absidia corymbifera 272 after 48 hrs by broth microdilution method; type: functional; conditions: Lichtheimia corymbifera, 272, 48 h; how it was run: as §1
[24] = system: Mycobacterium tuberculosis; assay: Antimycobacterial activity against Mycobacterium tuberculosis H37Rv My 331/88 after 21 days; type: functional; conditions: H37Rv My 331/88, 504 h; how it was run: as §4
[25] = system: Mycobacterium tuberculosis; assay: Antimycobacterial activity against Mycobacterium tuberculosis H37Rv My 331/88 after 14 days; type: functional; conditions: H37Rv My 331/88, 336 h; how it was run: as §4
Klebsiella pneumoniae [26] = assay: Antibacterial activity against ESBL-positive Klebsiella pneumoniae J 14368/08 at 500 micromol/L after 24 to 48 hrs by broth microdilution method; type: functional, organism-based; how it was run: as §3
Mycobacterium kansasii [27] = assay: Antimycobacterial activity against Mycobacterium kansasii My 235/80 after 7 days; type: functional; conditions: My 235/80, 168 h; how it was run: as §4
Staphylococcus aureus [28] = assay: Antibacterial activity against Staphylococcus aureus CCM 4516/08 after 24 hrs by broth microdilution method; type: functional; conditions: CCM 4516/08, 24 h; how it was run: as §3
Candida tropicalis = assay: Antifungal activity against Candida tropicalis 156 at 500 micromol/L after 24 to 48 hrs by broth microdilution method; type: functional, organism-based; how it was run: as §1
Mycobacterium kansasii [29] = assay: Antimycobacterial activity against Mycobacterium kansasii My 235/80 after 14 days; type: functional; conditions: My 235/80, 336 h; how it was run: as §4
Trichosporon asahii [30] = assay: Antifungal activity against Trichosporon asahii 1188 after 24 hrs by broth microdilution method; type: functional; conditions: Trichosporon asahii, 1188, 24 h; how it was run: as §1

| SMILES | Activity (Nakaseomyces glabratus) | MIC50 [1] [µM] | MIC95 [2] [µM] | MIC (Mycobacterium kansasii [3]) [µM] | Activity (Enterococcus sp.) | MIC50 (Aspergillus fumigatus [4]) [µM] | MIC50 (Lichtheimia corymbifera [5]) [µM] | Activity (Escherichia coli) | MIC50 (Aspergillus fumigatus [6]) [µM] | MIC (Mycobacterium avium [7]) [µM] | MIC80 (Pichia kudriavzevii [8]) [µM] | MIC (Mycobacterium avium [9]) [µM] | MIC (Mycobacterium kansasii [10]) [µM] | MIC80 (Candida albicans [11]) [µM] | MIC (Mycobacterium kansasii [12]) [µM] | MIC80 (Candida albicans [13]) [µM] | MIC95 (Staphylococcus aureus [14]) [µM] | MIC95 (Staphylococcus aureus [15]) [µM] | MIC (Mycobacterium kansasii [16]) [µM] | Activity (Klebsiella pneumoniae [17]) | other results |
| --- | --- | --- | --- | --- | --- | --- | --- | --- | --- | --- | --- | --- | --- | --- | --- | --- | --- | --- | --- | --- | --- |
| CCOP(=O)(OCC)Oc1ccc(Br)cc1C(=O)Nc1ccc(C(F)(F)F)cc1 | inactive | 250 (≈ 124 µg/mL) | 7.81 (≈ 3.88 µg/mL) | 2 (≈ 0.992 µg/mL) | inactive | > 500 | > 500 | inactive | > 500 | 8 (≈ 3.97 µg/mL) | > 500 | 8 (≈ 3.97 µg/mL) | 2 (≈ 0.992 µg/mL) | > 500 | 2 (≈ 0.992 µg/mL) | > 500 | 15.6 (≈ 7.75 µg/mL) | 15.6 (≈ 7.75 µg/mL) | 2 (≈ 0.992 µg/mL) | inactive | MIC50 [18]: 250 µM (≈ 124 µg/mL); MIC80 (Trichosporon asahii [19]): > 500 µM; MIC95 [20]: 15.6 µM (≈ 7.75 µg/mL); Activity (Pseudomonas aeruginosa): inactive; MIC80 (Pichia kudriavzevii [21]): > 500 µM; IC50 (HepG2): 1.84 µM; MIC95 (Staphylococcus aureus [22]): 31.2 µM (≈ 15.5 µg/mL); MIC50 (Lichtheimia corymbifera [23]): > 500 µM; MIC [24]: 1 µM (≈ 0.496 µg/mL); MIC [25]: 1 µM (≈ 0.496 µg/mL); Activity (Klebsiella pneumoniae [26]): inactive; MIC (Mycobacterium kansasii [27]): 1 µM (≈ 0.496 µg/mL); MIC95 (Staphylococcus aureus [28]): 15.6 µM (≈ 7.75 µg/mL); Activity (Candida tropicalis): inactive; MIC (Mycobacterium kansasii [29]): 2 µM (≈ 0.992 µg/mL); MIC80 (Trichosporon asahii [30]): > 500 µM |
| CCOP(=O)(OCC)Oc1cc(Cl)ccc1C(=O)Nc1ccc(Cl)cc1 | inactive | 500 (≈ 209 µg/mL) | 250 (≈ 105 µg/mL) | 4 (≈ 1.67 µg/mL) | inactive | > 500 | > 500 | inactive | > 500 | 8 (≈ 3.35 µg/mL) | > 500 | 8 (≈ 3.35 µg/mL) | 8 (≈ 3.35 µg/mL) | > 500 | 8 (≈ 3.35 µg/mL) | > 500 | 500 (≈ 209 µg/mL) | > 500 | 8 (≈ 3.35 µg/mL) | inactive | MIC50 [18]: 500 µM (≈ 209 µg/mL); MIC80 (Trichosporon asahii [19]): > 500 µM; MIC95 [20]: 500 µM (≈ 209 µg/mL); Activity (Pseudomonas aeruginosa): inactive; MIC80 (Pichia kudriavzevii [21]): > 500 µM; IC50 (HepG2): 5.6 µM; MIC95 (Staphylococcus aureus [22]): 250 µM (≈ 105 µg/mL); MIC50 (Lichtheimia corymbifera [23]): > 500 µM; MIC [24]: 4 µM (≈ 1.67 µg/mL); MIC [25]: 4 µM (≈ 1.67 µg/mL); Activity (Klebsiella pneumoniae [26]): inactive; MIC (Mycobacterium kansasii [27]): 4 µM (≈ 1.67 µg/mL); MIC95 (Staphylococcus aureus [28]): 125 µM (≈ 52.3 µg/mL); Activity (Candida tropicalis): inactive; MIC (Mycobacterium kansasii [29]): 4 µM (≈ 1.67 µg/mL); MIC80 (Trichosporon asahii [30]): > 500 µM |
